Data on eight compounds can be found in ChEMBL document CHEMBL2390927, “Design, synthesis and antimicrobial evaluation of novel benzimidazole type of Fluconazole analogues and their synergistic effects with Chloromycin, Norfloxacin and Fluconazole” (2013).

The subject of experiment [1] is Candida. As to the kind of experiment: Antifungal activity against Candida mycoderma after 24 hrs by two-fold serial dilution method. The experiment is classed as functional. In outline:
(§1)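 Spore suspension in sterile distilled water from one-day-old cultures on Sabouraud agar, final 1–5 × 10³ spore mL⁻¹. Compound stocks diluted in sterile RPMI 1640 as two-fold serial dilutions in microdilution plates. MIC is the lowest concentration completely inhibiting growth. Growth monitored visually and spectrophotometrically, in triplicate.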

In experiment [2] the test system is Candida albicans. As to the kind of experiment: Antifungal activity against Candida albicans ATCC 76615 after 24 hrs by two-fold serial dilution method. Conditions: ATCC 76615, 24 h. The format is functional. In a few lines:
as §1

The test system of experiment [3] is Salmonella typhi. Put plainly: Antibacterial activity against Bacillus typhi after 24 hrs by two-fold serial dilution method. The experiment is classed as functional, Salmonella enterica subsp. enterica serovar Typhi. The settings on record: Salmonella enterica. In a few lines: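 Two-fold serial dilution in 96-well plates following NCCLS; compounds dissolved in DMSO as stocks, then diluted in Mueller-Hinton broth; bacterial suspension adjusted with sterile saline to 1 × 10⁵ CFU; MIC taken as lowest concentration completely inhibiting growth, monitored visually and spectrophotometrically; DMSO-plus-inoculum well as solvent control; triplicate.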

Experiment [4] deals with Pseudomonas aeruginosa. As to the kind of experiment: Antibacterial activity against Pseudomonas aeruginosa ATCC 27853 after 24 hrs by two-fold serial dilution method. The settings on record: ATCC 27853, 24 h. The format is functional. In a few lines:
(§2)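 MIC taken as the lowest concentration giving complete growth inhibition, by standard two-fold serial dilution in 96-well plates following NCCLS. Stocks in DMSO, diluted in Mueller–Hinton broth. Inoculum adjusted with sterile saline to 1 × 10⁵ CFU. DMSO with inoculum and no drug served as solvent control. Growth read visually and spectrophotometrically, in triplicate.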

The test system of experiment [5] is Escherichia coli. Put plainly: Antibacterial activity against Escherichia coli JM109 after 24 hrs by two-fold serial dilution method. The format is functional. Conditions: JM109, 24 h.
In experiment [6] the test system is Bacillus. As to the kind of experiment: Antibacterial activity against Bacillus proteus ATCC 13315 after 24 hrs by two-fold serial dilution method. The experiment is classed as functional. The settings on record: ATCC 13315, 24 h. In outline: as §2
The subject of experiment [7] is Micrococcus luteus. As to the kind of experiment: Antibacterial activity against Micrococcus luteus ATCC 4698 after 24 hrs by two-fold serial dilution method. The experiment is classed as functional. Conditions: ATCC 4698, 24 h. In a few lines: as §2
Experiment [8] has as its system Bacillus subtilis. As to the kind of experiment: Antibacterial activity against Bacillus subtilis ATCC 21216 after 24 hrs by two-fold serial dilution method. Conditions: ATCC 21216, 24 h. The experiment is classed as functional. In outline:
as §2

The test system of experiment [9] is Staphylococcus aureus. As to the kind of experiment: Antibacterial activity against methicillin-resistant Staphylococcus aureus N315 after 24 hrs by two-fold serial dilution method. The experiment is classed as functional. Conditions: N315, 24 h.
Experiment [10] deals with Staphylococcus aureus. Put plainly: Antibacterial activity against Staphylococcus aureus ATCC 6538 after 24 hrs by two-fold serial dilution method. The format is functional. Conditions: ATCC 6538, 24 h.
Experiment [11] deals with Aspergillus flavus. Put plainly: Antifungal activity against Aspergillus flavus after 24 hrs by two-fold serial dilution method. The format is functional. In a few lines: as §1
Experiment [12] concerns Cyberlindnera jadinii. As to the kind of experiment: Antifungal activity against Candida utilis after 24 hrs by two-fold serial dilution method. The format is functional. Conditions: Williopsis jadinii. In outline: as §1
The subject of experiment [13] is Saccharomyces cerevisiae. As to the kind of experiment: Antifungal activity against Saccharomyces cerevisiae after 24 hrs by two-fold serial dilution method. The format is functional. In outline:
as §1

Values after ≈ are worked out from the molar mass of the structure shown.

Take `CCCCCCCCN(Cc1nc2ccccc2[nH]1)c1ccc(C)cc1`: the MIC in experiment [1] came out at 32 mg/L (≈ 91.6 µM); in experiment [2], 16 mg/L (≈ 45.8 µM); in experiment [3], 64 mg/L (≈ 183 µM); in [4] it was 16 mg/L (≈ 45.8 µM); in experiment [5], 128 mg/L (≈ 366 µM); in experiment [6] it was 64 mg/L (≈ 183 µM). For the same compound, the MIC was 128 mg/L (≈ 366 µM) in experiment [7]; 16 mg/L (≈ 45.8 µM) in experiment [8]; 128 mg/L (≈ 366 µM) in experiment [9]; 32 mg/L (≈ 91.6 µM) in experiment [10]; 64 mg/L (≈ 183 µM) in experiment [11]; 32 mg/L (≈ 91.6 µM) in experiment [12]. In experiment [13], inhibition of growth (MIC) required 16 mg/L (≈ 45.8 µM).
Regarding `CCCCCCCCCCN(Cc1nc2ccccc2[nH]1)c1ccc(C)cc1`, the MIC in experiment [1] was 128 mg/L (≈ 339 µM); in [2], 64 mg/L (≈ 170 µM); in experiment [3], 128 mg/L (≈ 339 µM); in experiment [4], 128 mg/L (≈ 339 µM); in experiment [5], 128 mg/L (≈ 339 µM); in experiment [6], 256 mg/L (≈ 678 µM). Also, the minimum inhibitory concentration (MIC) in experiment [7] is 128 mg/L (≈ 339 µM); in [8], 64 mg/L (≈ 170 µM); in [9], 64 mg/L (≈ 170 µM); in [10] it was 128 mg/L (≈ 339 µM); in [11], 64 mg/L (≈ 170 µM); in [12], 64 mg/L (≈ 170 µM). The same compound gave an MIC in [13] of 32 mg/L (≈ 84.8 µM).
Turning to `CCCCCCCCCCCCN(Cc1nc2ccccc2[nH]1)c1ccc(C)cc1`, the MIC in [1] came to 16 mg/L (≈ 39.4 µM); in experiment [2] it was 64 mg/L (≈ 158 µM); in [3] it was 64 mg/L (≈ 158 µM); in experiment [4], 128 mg/L (≈ 316 µM); in experiment [5] it was 128 mg/L (≈ 316 µM); in experiment [6] it was 64 mg/L (≈ 158 µM). In addition, the MIC amounted to 64 mg/L (≈ 158 µM) in [7]; 128 mg/L (≈ 316 µM) in experiment [8]; 128 mg/L (≈ 316 µM) in experiment [9]; 64 mg/L (≈ 158 µM) in experiment [10]; 64 mg/L (≈ 158 µM) in experiment [11]; 32 mg/L (≈ 78.9 µM) in experiment [12]. This compound also had an MIC in experiment [13] of 64 mg/L (≈ 158 µM).
On to `CCCCCCCCCCCCCCCCCCN(Cc1nc2ccccc2[nH]1)c1ccc(C)cc1`, for which the MIC in experiment [1] turned out to be 32 mg/L (≈ 65.3 µM); in experiment [2] it was 32 mg/L (≈ 65.3 µM); in experiment [3] it was 64 mg/L (≈ 131 µM); in experiment [4], 64 mg/L (≈ 131 µM); in experiment [5], 256 mg/L (≈ 523 µM); in [6], 64 mg/L (≈ 131 µM). In addition, the MIC in experiment [7] came to 256 mg/L (≈ 523 µM); in experiment [8] it was 64 mg/L (≈ 131 µM); in experiment [9] it was 128 mg/L (≈ 261 µM); in experiment [10], 128 mg/L (≈ 261 µM); in experiment [11], 64 mg/L (≈ 131 µM); in experiment [12], 32 mg/L (≈ 65.3 µM). The MIC in experiment [13] amounted to 64 mg/L (≈ 131 µM).
In the case of `Fc1ccccc1N(Cc1ccc(Cl)c(Cl)c1)Cc1nc2ccccc2[nH]1`, the MIC was found to be 32 mg/L (≈ 79.9 µM) in [1]; 32 mg/L (≈ 79.9 µM) in experiment [2]; 128 mg/L (≈ 320 µM) in experiment [3]; 64 mg/L (≈ 160 µM) in experiment [4]; 32 mg/L (≈ 79.9 µM) in experiment [5]; 64 mg/L (≈ 160 µM) in experiment [6]. Besides, the MIC turned out to be 128 mg/L (≈ 320 µM) in [7]; 32 mg/L (≈ 79.9 µM) in [8]; 128 mg/L (≈ 320 µM) in experiment [9]; 64 mg/L (≈ 160 µM) in experiment [10]; 64 mg/L (≈ 160 µM) in [11]; 32 mg/L (≈ 79.9 µM) in [12]. In experiment [13], this compound yielded an MIC of 64 mg/L (≈ 160 µM).
As for `FC(F)(F)c1cccc(N(Cc2nc3ccccc3[nH]2)Cc2ccc(Cl)cc2Cl)c1`, the MIC in [1] was found to be 32 mg/L (≈ 71.1 µM); in experiment [2] it was 64 mg/L (≈ 142 µM); in experiment [3] it was 32 mg/L (≈ 71.1 µM); in experiment [4], 32 mg/L (≈ 71.1 µM); in experiment [5], 64 mg/L (≈ 142 µM); in [6] it was 64 mg/L (≈ 142 µM). For the same compound, the MIC in experiment [7] came to 32 mg/L (≈ 71.1 µM); in experiment [8], 64 mg/L (≈ 142 µM); in [9], 32 mg/L (≈ 71.1 µM); in experiment [10], 32 mg/L (≈ 71.1 µM); in experiment [11], 64 mg/L (≈ 142 µM); in experiment [12], 32 mg/L (≈ 71.1 µM). This compound also came in with an MIC in experiment [13] of 32 mg/L (≈ 71.1 µM).
Regarding `Fc1ccc(N(Cc2nc3ccccc3[nH]2)Cc2ccc(Cl)cc2Cl)cc1`, the MIC is 64 mg/L (≈ 160 µM) in experiment [1]; 32 mg/L (≈ 79.9 µM) in [2]; 64 mg/L (≈ 160 µM) in [3]; 64 mg/L (≈ 160 µM) in [4]; 128 mg/L (≈ 320 µM) in experiment [5]; 32 mg/L (≈ 79.9 µM) in experiment [6]. The MIC in experiment [7] came out at 64 mg/L (≈ 160 µM); in experiment [8] it was 64 mg/L (≈ 160 µM); in experiment [9], 64 mg/L (≈ 160 µM); in experiment [10] it was 32 mg/L (≈ 79.9 µM); in experiment [11], 64 mg/L (≈ 160 µM); in experiment [12], 32 mg/L (≈ 79.9 µM). In [13], this compound returned an MIC of 64 mg/L (≈ 160 µM).
Turning to `Cc1ccc(N(Cc2nc3ccccc3[nH]2)Cc2ccccc2Cl)cc1`, the minimum inhibitory concentration (MIC) in [1] amounted to 32 mg/L (≈ 88.4 µM); in experiment [2], 32 mg/L (≈ 88.4 µM); in experiment [3] it was 64 mg/L (≈ 177 µM); in experiment [4] it was 32 mg/L (≈ 88.4 µM); in experiment [5], 32 mg/L (≈ 88.4 µM); in experiment [6], 32 mg/L (≈ 88.4 µM). The MIC in experiment [7] was determined as 128 mg/L (≈ 354 µM); in experiment [8], 64 mg/L (≈ 177 µM); in [9], 128 mg/L (≈ 354 µM); in experiment [10], 64 mg/L (≈ 177 µM); in [11] it was 32 mg/L (≈ 88.4 µM); in experiment [12], 32 mg/L (≈ 88.4 µM). In [13], inhibition of growth (MIC) required 64 mg/L (≈ 177 µM).
